Measurements as given in publication PMC9075506 (RSC Advances, 2019).
Where two headings read alike, the source gives them in different places.

What was measured:
[1] = Pharmacokinetic study in 6-OHDA-induced PD rats after oral administration; assay type: in vivo; conditions: rat, plasma
[2] = Pharmacokinetic study in sham rats after oral administration of PLA; assay type: in vivo; conditions: rat, plasma, 50 mg/kg
[3] = assay type: in vitro ADME, rat; conditions: n = 3; for Stability, autosampler (20 °C, 4 h), RE: processed rat plasma; for Stability, long-term (−80 °C, 30 d), RE / Stability, short-term (4 °C, 48 h), RE / Stability, three freeze–thaw cycles, RE: rat plasma
Method in brief: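 Plasma (50 μL) precipitated with methanol/acetonitrile (1:1) containing internal standard (10 ng mL−1), vortexed 3 min, centrifuged 12 000 g for 10 min. Supernatant was run on C18 UFLC with a 0.1% formic acid/acetonitrile gradient at 0.5 mL min−1, detected by positive-ESI MRM. Quantified by analyte/IS peak-area ratio against a 1/x2-weighted linear calibration; accuracy given as RE (%).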

[4] = normal rats, oral administration of PLA, tissue distribution; cited from earlier work
[5] = high QC: spiked 160 ng mL^−1 (PLTR 4000 ng mL^−1)
[6] = low QC: spiked 0.6 ng mL^−1 (PLTR 15 ng mL^−1)
[7] = medium QC: spiked 10 ng mL^−1 (PLTR 250 ng mL^−1)

Row | Compound | AUC(0-t) ([1]; 50 mg/kg) [ng·h/mL] | Cmax ([1]; 50 mg/kg) [ng/mL] | MRT ([1]; 50 mg/kg) [h] | Tmax ([1]; 50 mg/kg) [h] | half-life ([1]; 50 mg/kg) [h] | Cmax [2] [ng/mL] | MRT [2] [h] | Tmax [2] [h] | half-life [2] [h] | Stability, autosampler (20 °C, 4 h), RE [3, 5] [%] | Stability, autosampler (20 °C, 4 h), RE [3, 6] [%] | Stability, autosampler (20 °C, 4 h), RE [3, 7] [%] | Stability, long-term (−80 °C, 30 d), RE [3, 5] [%] | Stability, short-term (4 °C, 48 h), RE [3, 5] [%] | Stability, three freeze–thaw cycles, RE [3, 5] [%] | Stability, long-term (−80 °C, 30 d), RE [3, 6] [%] | Stability, short-term (4 °C, 48 h), RE [3, 6] [%] | Stability, three freeze–thaw cycles, RE [3, 6] [%] | Stability, long-term (−80 °C, 30 d), RE [3, 7] [%] | Stability, short-term (4 °C, 48 h), RE [3, 7] [%] | other results
1 | O=C(/C=C/C=C/c1ccc2c(c1)OCO2)N1CCCCC1 [PPR, piperine] | 9700 ± 2670 | 978 ± 214 | 5.99 ± 0.63 | 4 ± 1.41 | 3.65 ± 3.45 | 1000 ± 146 | 6.83 ± 0.44 | 4.8 ± 2.28 | 3.4 ± 2.15 | −5.00 | −2.67 | 7.67 | 0.21 | −2.92 | 0.42 | −7.44 | −4.06 | −5.06 | 10.33 | 11.33 | AUC(0-inf) ([1]; 25 mg/kg): 7120 ± 1770 ng·h/mL; AUC(0-t) ([1]; 25 mg/kg): 7110 ± 1770 ng·h/mL; Cmax ([1]; 25 mg/kg): 825 ± 241 ng/mL; MRT ([1]; 25 mg/kg): 6.27 ± 0.56 h; Tmax ([1]; 25 mg/kg): 2.95 ± 2.06 h; half-life ([1]; 25 mg/kg): 2.41 ± 0.34 h; Stability, three freeze–thaw cycles, RE [3, 7]: 9.67%; Crossing of the blood–brain barrier [4]: could cross the blood–brain barrier
2 | O=C(/C=C/CCc1ccc2c(c1)OCO2)N1CCCCC1 [PPRA, piperanine] | 136 ± 45.6 | 123 ± 57.6 | 2.43 ± 1.52 | 0.18 ± 0.09 | 2.8 ± 1.71 | 160 ± 120 | 3.72 ± 1.3 | 0.18 ± 0.09 | 4.16 ± 1.32 | −9.38 | −2.28 | 7.33 | −6.25 | −8.33 | −4.79 | 0.94 | −3.50 | 4.67 | 6.33 | 10.00 | AUC(0-inf) ([1]; 50 mg/kg): 137 ± 45.3 ng·h/mL; AUC(0-inf) [2]: 230 ± 150 ng·h/mL; AUC(0-t) [2]: 225 ± 155 ng·h/mL; Stability, three freeze–thaw cycles, RE [3, 7]: 7.33%
3 | CC(C)CNC(=O)/C=C/C=C/c1ccc2c(c1)OCO2 [PPL, piperlonguminine] | 242 ± 57.2 | 97.3 ± 18 | 2.98 ± 0.84 | 0.45 ± 0.21 | 2.42 ± 1.23 | 89.1 ± 41.7 | 4.6 ± 1.33 | 0.45 ± 0.11 | 3.68 ± 1.32 | −5.63 | −4.78 | 5.33 | −1.04 | −3.75 | 0.63 | −4.78 | −9.22 | −12.61 | 8.00 | 7.33 | AUC(0-inf) ([1]; 50 mg/kg): 245 ± 57.5 ng·h/mL; AUC(0-inf) [2]: 318 ± 123 ng·h/mL; AUC(0-t) [2]: 302 ± 116 ng·h/mL; Stability, three freeze–thaw cycles, RE [3, 7]: 6.67%; Crossing of the blood–brain barrier [4]: could cross the blood–brain barrier
